Read-outs that look alike come from different tables or passages of the source.
Legend:
[1] = tested on: Relapsed/Refractory Lymphoma; details: cited from earlier work
[2] = Phase 1 safety evaluation; type: in vivo, human; details: for Dose interruption: due to thrombocytopenia; for tolerability: Chinese patients with r/r B cell NHL, 40-80 mg BID
Outline: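 3 + 3 escalation of oral test compound, 40, 60 or 80 mg BID 4 h apart, 7 days on and 7 off, after a single dose on D-3. Investigators graded AEs at every visit per CTCAE v5.0. DLT was assessed over cycle 1 and covered grade 4 cytopenias, febrile or bleeding grade ≥3 cytopenias, and grade ≥3 non-hematological toxicity. Safety set: ≥1 dose and ≥1 safety evaluation.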

[3] = PCYC-0403, r/r FL patients (n = 14)

Structure (SMILES): CN(C)Cc1c(C(=O)NCCOc2ccc(C(=O)NO)cc2)oc2ccccc12 [abexinostat, Abexinostat]
- ORR ([1]; PCYC-0403, mantle cell lymphoma, 3/11): 27.3%
- median PFS ([1]; PCYC-0403, mantle cell lymphoma): 3.9 months
- CR, patients [1, 3]: 1
- PR, patients [1, 3]: 8
- ORR ([1]; PCYC-0403, r/r FL patients, 9/14): 64.3%
- DCR ([1]; PCYC-0403, r/r FL patients, 12/14): 85.7%
- median PFS ([1]; PCYC-0403, r/r FL patients): 20.5 months
- TEAE: Abnormal ST segment on electrocardiogram ([2]; 40 mg BID (n = 4), Any grade): 0 n (%)
- TEAE: Abnormal T-wave on electrocardiogram ([2]; 40 mg BID (n = 4), Any grade): 0 n (%)
- TEAE: Anemia ([2]; 40 mg BID (n = 4), Any grade): 1 (25.0) n (%)
- TEAE: Any TEAEs ([2]; 40 mg BID (n = 4), Any grade): 4 (100) n (%)
- TEAE: Diarrhea ([2]; 40 mg BID (n = 4), Any grade): 0 n (%)
- TEAE: Elevated low-density lipoprotein ([2]; 40 mg BID (n = 4), Any grade): 1 (25.0) n (%)
- TEAE: Elevated α-hydroxybutyrate dehydrogenase ([2]; 40 mg BID (n = 4), Any grade): 1 (25.0) n (%)
- TEAE: Fatigue ([2]; 40 mg BID (n = 4), Any grade): 1 (25.0) n (%)
- TEAE: Hypercholesterolemia ([2]; 40 mg BID (n = 4), Any grade): 1 (25.0) n (%)
- TEAE: Hyperglycemia ([2]; 40 mg BID (n = 4), Any grade): 1 (25.0) n (%)
- TEAE: Hypertriglyceridemia ([2]; 40 mg BID (n = 4), Any grade): 1 (25.0) n (%)
- TEAE: Hyperuricemia ([2]; 40 mg BID (n = 4), Any grade): 1 (25.0) n (%)
- TEAE: Hypoalbuminemia ([2]; 40 mg BID (n = 4), Any grade): 2 (50.0) n (%)
- TEAE: Hypoproteinemia ([2]; 40 mg BID (n = 4), Any grade): 1 (25.0) n (%)
- TEAE: Leukopenia ([2]; 40 mg BID (n = 4), Any grade): 0 n (%)
- TEAE: Lymphopenia ([2]; 40 mg BID (n = 4), Any grade): 0 n (%)
- TEAE: Nausea ([2]; 40 mg BID (n = 4), Any grade): 0 n (%)
- TEAE: Neutropenia ([2]; 40 mg BID (n = 4), Any grade): 1 (25.0) n (%)
- TEAE: Thrombocytopenia ([2]; 40 mg BID (n = 4), Any grade): 2 (50.0) n (%)
- TEAE: Urinary white blood cell positivity ([2]; 40 mg BID (n = 4), Any grade): 1 (25.0) n (%)
- TEAE: Any TEAEs ([2]; 40 mg BID (n = 4), ≥ Grade 3): 1 (25.0) n (%)
- TEAE: Thrombocytopenia ([2]; 40 mg BID (n = 4), ≥ Grade 3): 1 (25.0) n (%)
- Dose interruption ([2]; 40 mg BID group): one patient
- TEAE: Abnormal ST segment on electrocardiogram ([2]; 60 mg BID (n = 3), Any grade): 1 (33.3) n (%)
- TEAE: Abnormal T-wave on electrocardiogram ([2]; 60 mg BID (n = 3), Any grade): 1 (33.3) n (%)
- TEAE: Anemia ([2]; 60 mg BID (n = 3), Any grade): 1 (33.3) n (%)
- TEAE: Any TEAEs ([2]; 60 mg BID (n = 3), Any grade): 3 (100) n (%)
- TEAE: Diarrhea ([2]; 60 mg BID (n = 3), Any grade): 1 (33.3) n (%)
- TEAE: Elevated low-density lipoprotein ([2]; 60 mg BID (n = 3), Any grade): 2 (66.7) n (%)
- TEAE: Elevated α-hydroxybutyrate dehydrogenase ([2]; 60 mg BID (n = 3), Any grade): 1 (33.3) n (%)
- TEAE: Fatigue ([2]; 60 mg BID (n = 3), Any grade): 1 (33.3) n (%)
- TEAE: Hypercholesterolemia ([2]; 60 mg BID (n = 3), Any grade): 1 (33.3) n (%)
- TEAE: Hyperglycemia ([2]; 60 mg BID (n = 3), Any grade): 0 n (%)
- TEAE: Hypertriglyceridemia ([2]; 60 mg BID (n = 3), Any grade): 2 (66.7) n (%)
- TEAE: Hyperuricemia ([2]; 60 mg BID (n = 3), Any grade): 1 (33.3) n (%)
- TEAE: Hypoalbuminemia ([2]; 60 mg BID (n = 3), Any grade): 2 (66.7) n (%)
- TEAE: Hypoproteinemia ([2]; 60 mg BID (n = 3), Any grade): 2 (66.7) n (%)
- TEAE: Leukopenia ([2]; 60 mg BID (n = 3), Any grade): 1 (33.3) n (%)
- TEAE: Lymphopenia ([2]; 60 mg BID (n = 3), Any grade): 1 (33.3) n (%)
- TEAE: Nausea ([2]; 60 mg BID (n = 3), Any grade): 1 (33.3) n (%)
- TEAE: Neutropenia ([2]; 60 mg BID (n = 3), Any grade): 1 (33.3) n (%)
- TEAE: Thrombocytopenia ([2]; 60 mg BID (n = 3), Any grade): 2 (66.7) n (%)
- TEAE: Urinary white blood cell positivity ([2]; 60 mg BID (n = 3), Any grade): 1 (33.3) n (%)
- TEAE: Any TEAEs ([2]; 60 mg BID (n = 3), ≥ Grade 3): 2 (66.7) n (%)
- TEAE: Hypertriglyceridemia ([2]; 60 mg BID (n = 3), ≥ Grade 3): 1 (33.3) n (%)
- TEAE: Thrombocytopenia ([2]; 60 mg BID (n = 3), ≥ Grade 3): 1 (33.3) n (%)
- Dose interruption ([2]; 60 mg BID group): one patient
- Dose reduction due to TEAEs ([2]; 60 mg BID group, thrombocytopenia): one patient
- TEAE: Abnormal ST segment on electrocardiogram ([2]; 80 mg BID (n = 4), Any grade): 2 (50.0) n (%)
- TEAE: Abnormal T-wave on electrocardiogram ([2]; 80 mg BID (n = 4), Any grade): 3 (75.0) n (%)
- TEAE: Anemia ([2]; 80 mg BID (n = 4), Any grade): 2 (50.0) n (%)
- TEAE: Any TEAEs ([2]; 80 mg BID (n = 4), Any grade): 4 (100) n (%)
- TEAE: Diarrhea ([2]; 80 mg BID (n = 4), Any grade): 3 (75.0) n (%)
- TEAE: Elevated low-density lipoprotein ([2]; 80 mg BID (n = 4), Any grade): 0 n (%)
- TEAE: Elevated α-hydroxybutyrate dehydrogenase ([2]; 80 mg BID (n = 4), Any grade): 1 (25.0) n (%)
- TEAE: Fatigue ([2]; 80 mg BID (n = 4), Any grade): 2 (50.0) n (%)
- TEAE: Hypercholesterolemia ([2]; 80 mg BID (n = 4), Any grade): 1 (25.0) n (%)
- TEAE: Hyperglycemia ([2]; 80 mg BID (n = 4), Any grade): 2 (50.0) n (%)
- TEAE: Hypertriglyceridemia ([2]; 80 mg BID (n = 4), Any grade): 3 (75.0) n (%)
- TEAE: Hyperuricemia ([2]; 80 mg BID (n = 4), Any grade): 1 (25.0) n (%)
- TEAE: Hypoalbuminemia ([2]; 80 mg BID (n = 4), Any grade): 1 (25.0) n (%)
- TEAE: Hypoproteinemia ([2]; 80 mg BID (n = 4), Any grade): 2 (50.0) n (%)
- TEAE: Leukopenia ([2]; 80 mg BID (n = 4), Any grade): 3 (75.0) n (%)
- TEAE: Lymphopenia ([2]; 80 mg BID (n = 4), Any grade): 2 (50.0) n (%)
- TEAE: Nausea ([2]; 80 mg BID (n = 4), Any grade): 2 (50.0) n (%)
- TEAE: Neutropenia ([2]; 80 mg BID (n = 4), Any grade): 3 (75.0) n (%)
- TEAE: Thrombocytopenia ([2]; 80 mg BID (n = 4), Any grade): 1 (25.0) n (%)
- TEAE: Urinary white blood cell positivity ([2]; 80 mg BID (n = 4), Any grade): 1 (25.0) n (%)
- TEAE: Any TEAEs ([2]; 80 mg BID (n = 4), ≥ Grade 3): 2 (50.0) n (%)
- TEAE: Hyperglycemia ([2]; 80 mg BID (n = 4), ≥ Grade 3): 1 (25.0) n (%)
- TEAE: Hypertriglyceridemia ([2]; 80 mg BID (n = 4), ≥ Grade 3): 2 (50.0) n (%)
- Dose reduction due to TEAEs ([2]; 80 mg BID group, QTc interval prolongation): one patient
- recommended phase 2 dose (RP2D) ([2]; 7 days on, 7 days off, oral): 80 mg BID
- tolerability [2]: well-tolerated
- tolerability ([2]; listed as Abexinostat): favorable tolerability
- TEAE: Abnormal ST segment on electrocardiogram ([2]; Total (n = 11), Any grade): 3 (27.3) n (%)
- TEAE: Abnormal T-wave on electrocardiogram ([2]; Total (n = 11), Any grade): 4 (36.4) n (%)
- TEAE: Anemia ([2]; Total (n = 11), Any grade): 4 (36.4) n (%)
- TEAE: Any TEAEs ([2]; Total (n = 11), Any grade): 11 (100) n (%)
- TEAE: Diarrhea ([2]; Total (n = 11), Any grade): 4 (36.4) n (%)
- TEAE: Elevated low-density lipoprotein ([2]; Total (n = 11), Any grade): 3 (27.3) n (%)
- TEAE: Elevated α-hydroxybutyrate dehydrogenase ([2]; Total (n = 11), Any grade): 3 (27.3) n (%)
- TEAE: Fatigue ([2]; Total (n = 11), Any grade): 4 (36.4) n (%)
- TEAE: Hypercholesterolemia ([2]; Total (n = 11), Any grade): 3 (27.3) n (%)
- TEAE: Hyperglycemia ([2]; Total (n = 11), Any grade): 3 (27.3) n (%)
- TEAE: Hypertriglyceridemia ([2]; Total (n = 11), Any grade): 6 (54.5) n (%)
- TEAE: Hyperuricemia ([2]; Total (n = 11), Any grade): 3 (27.3) n (%)
- TEAE: Hypoalbuminemia ([2]; Total (n = 11), Any grade): 5 (45.5) n (%)
- TEAE: Hypoproteinemia ([2]; Total (n = 11), Any grade): 5 (45.5) n (%)
- TEAE: Leukopenia ([2]; Total (n = 11), Any grade): 4 (36.4) n (%)
- TEAE: Lymphopenia ([2]; Total (n = 11), Any grade): 3 (27.3) n (%)
- TEAE: Nausea ([2]; Total (n = 11), Any grade): 3 (27.3) n (%)
- TEAE: Neutropenia ([2]; Total (n = 11), Any grade): 5 (45.5) n (%)
- TEAE: Thrombocytopenia ([2]; Total (n = 11), Any grade): 5 (45.5) n (%)
- TEAE: Urinary white blood cell positivity ([2]; Total (n = 11), Any grade): 3 (27.3) n (%)
- TEAE: Any TEAEs ([2]; Total (n = 11), ≥ Grade 3): 5 (45.5) n (%)
- TEAE: Hyperglycemia ([2]; Total (n = 11), ≥ Grade 3): 1 (9.1) n (%)
- TEAE: Hypertriglyceridemia ([2]; Total (n = 11), ≥ Grade 3): 3 (27.3) n (%)
- TEAE: Thrombocytopenia ([2]; Total (n = 11), ≥ Grade 3): 2 (18.2) n (%)
- dose limiting toxicity (DLT) ([2]; dose escalation 40, 60, 80 mg BID, assessed after cycle 1): No DLT
- ≥ grade 3 thrombocytopenia ([2]; safety set, all doses, 2/11 (abstract: grade 3)): 18.2%
- ≥ grade 3 hypertriglyceridemia ([2]; safety set, all doses, 3/11 (abstract: grade 3)): 27.3%
- any grade TEAE: abnormal T wave on electrocardiogram ([2]; safety set, all doses, 4/11): 36.4%
- any grade TEAE: anemia ([2]; safety set, all doses, 4/11): 36.4%
- any grade TEAE: diarrhea ([2]; safety set, all doses, 4/11): 36.4%
- any grade TEAE: fatigue ([2]; safety set, all doses, 4/11): 36.4%
- any grade TEAE: leukopenia ([2]; safety set, all doses, 4/11): 36.4%
- any grade TEAE: hypoalbuminemia ([2]; safety set, all doses, 5/11): 45.5%
- any grade TEAE: hypoproteinemia ([2]; safety set, all doses, 5/11): 45.5%
- any grade TEAE: neutropenia ([2]; safety set, all doses, 5/11): 45.5%
- any grade TEAE: thrombocytopenia ([2]; safety set, all doses, 5/11): 45.5%
- any grade TEAE: hypertriglyceridemia ([2]; safety set, all doses, 6/11): 54.5%
- grade of most TEAEs ([2]; safety set, n = 11): grade 1 or 2

Reference: publication PMC12123727 (BMC Cancer, 2025)
